For experiment [1], the system named is BT-474. The experiment can be described thus: Induction of mitochondrial membrane potential loss in human BT-474 cells assessed as depolarized cell population (P2) at 0.5 uM incubated for 48 hrs by JC1 staining based flow cytometry (reference value: 0.48 %). The format is functional. In short, it runs like this:
(§1)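 Cells (1x10⁶/mL) adhered overnight, then exposed to 0.5, 1 and 2.5 μM for 48 h. Collected, PBS-washed, incubated with JC-1 dye (1 μM) for 30 min at 37 °C, washed twice, trypsinized, centrifuged and read by flow cytometry.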

The test system of experiment [2] is BT-474. The experiment can be described thus: Induction of mitochondrial membrane potential loss in human BT-474 cells assessed as depolarized cell population (P1) at 2.5 uM incubated for 48 hrs by JC1 staining based flow cytometry (reference value: 98.09 %). It is filed as functional. The method, boiled down:
as §1
(In general: Flow cytometry measures light scatter and fluorescence of single cells or particles in a stream.)

Experiment [3] has as its system BT-474. The experiment can be described thus: Induction of apoptosis in human BT-474 cells assessed as non-uniform distribution of chromatin incubated for 48 hrs by acridine orange/ethidium bromide double staining-based fluorescence microscopic analysis. It is filed as functional, cell-based. Conditions: dose microM 0.5-2.5, time 48.0 hrs. The method, boiled down: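 Plated at 5×10^4 cells/well, treated after 24 h and held 48 h at 37 °C, 5% CO₂. Acridine orange and ethidium bromide (10 µg/mL each) added in equal volumes, then cells viewed by fluorescence microscopy at 200x.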

For experiment [4], the system named is BT-474. The experiment can be described thus: Induction of apoptosis in human BT-474 cells after 48 hrs by Annexin-V alexa fluor 488/PI staining based flow cytometry analysis. Conditions: dose microM 0.5-2.5, time 48.0 hrs.
Experiment [5] concerns BT-474. The experiment can be described thus: Cell cycle arrest in human BT-474 cells assessed as increase in accumulation in G1 phase at 2.5 uM by propidium iodide staining based flow cytometry(reference value: 4.06%). It is filed as functional. In short, it runs like this: (§2)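 Seeded at 1 x 10⁵ cells/well, after 24 h serum-starved 6 h to synchronize, then returned to FBS-containing medium and treated at 0.5, 1 and 2.5 μM. Harvested cells were PBS-washed, fixed in ice-cold 70% ethanol, stained with propidium iodide (50 μg/mL) plus RNase A for 20 min at 37 °C in the dark. About 10,000 events analysed by flow cytometry.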

The subject of experiment [6] is BT-474. The experiment can be described thus: Induction of mitochondrial membrane potential loss in human BT-474 cells assessed as depolarized cell population (P1) at 1 uM incubated for 48 hrs by JC1 staining based flow cytometry (reference value: 98.09 %). It is filed as functional. The method, boiled down: as §1
Experiment [7] deals with BT-474. The experiment can be described thus: Cell cycle arrest in human BT-474 cells assessed as increase in accumulation in G1 phase at 0.5 uM by propidium iodide staining based flow cytometry(reference value: 4.06%). The format is functional. The method, boiled down:
as §2

The test system of experiment [8] is BT-474. The experiment can be described thus: Inhibition of clonogenicity in human BT-474 cells assessed as reduction in colony formation measured after 7 days by crystal violet staining. It is filed as functional, cell-based. Conditions: dose microM 0.5-2.5, time 7.0 day. The method, boiled down: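 100 cells/well in 6-well plates; after overnight attachment, treated 12 h, then grown in fresh medium at 37 °C, 5% CO₂ with medium changed every 2 days. Colonies fixed and stained with 1% crystal violet in methanol for 3 h, counted by imaging, expressed as percent of untreated control.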

A further experiment addresses Tubulin (Homo sapiens) (UniProt P68371+Q9H4B7+P0DPH7+P68366+Q13509+Q71U36+P04350+Q3ZCM7+P07437+P68363+Q9BQE3+Q6PEY2+Q13885+Q9BVA1+Q9BUF5). The experiment can be described thus: Inhibition of tubulin (unknown origin) polymerization by cell free in vitro assay. It is filed as protein-complex assay.

The source made the active and inactive calls. No cut-off for these calls is given here.

For `O=C(c1cn(Cc2cccc(Oc3ccccc3)c2)nn1)N1CCN(S(=O)(=O)c2ccc(Br)cc2)CC1`, the Activity in the experiment on BT-474 [1] was 50.48%; with BT-474 [2] it was 10.81%; in the experiment on BT-474 [3] it was “Dose-dependent effect”; in the experiment on BT-474 [4], “Dose-dependent effect”; with BT-474 [5], 11.3%; in the experiment with BT-474 [6], 41.46%. The Activity in the experiment on BT-474 [7] stood at 11%. Further, the inhibition result in the experiment on BT-474 [8] was “Dose-dependent effect”. For the same molecule, at Tubulin (Homo sapiens), the inhibition entry was “Active”.

For the origin of these results see ChEMBL document CHEMBL4699431, “Design and synthesis of substituted (1-(benzyl)-1H-1,2,3-triazol-4-yl)(piperazin-1-yl)methanone conjugates: study on their apoptosis inducing ability and tubulin polymerization inhibition” (RSC Med Chem, 2020).
